Results gathered from unrelated publications.
Each line is one published result; the experiments were not run side by side.
Target: DNA-dependent protein kinase catalytic subunit (PRKDC, Homo sapiens, UniProt P78527)

`O=C(CSc1nc2nccnc2c(=O)n1CCc1ccccc1)Nc1nccs1` gave an inhibition of 23% (enzyme activity; inhibitor; 10 µM).
`CC(C)(C)c1nc2c(s1)c1nc(N)ncc1c1ccc(NS(=O)(=O)c3c(F)cccc3F)c(F)c12` has a remaining activity of 94% (enzyme activity; inhibitor; radiometric; 1 µM).
With `Cc1ccc(NC(=O)c2ccc(C)c(C(F)(F)F)c2)cc1C#Cc1nn(C2CCC(O)CC2)c2ncnc(N)c12` (stereo not drawn) the remaining signal was 94% (cell-free assay; 10 µM).
`C=CC(=O)Nc1cc(Nc2nccc(Nc3cc(Cl)c(F)cc3C(C)(C)O)n2)c(OC)cc1N1CC[C@@H](N(C)C)C1` has an inhibition of -1% (enzyme activity; inhibitor; 1 µM).
`COc1cc2ncnc(Nc3ccc(Oc4ccccc4)cc3C)c2cc1OC` has an inhibition of 9% (enzyme activity; inhibitor; 1 µM).
The inhibition of `CS(=O)(=O)Nc1cccc(-c2csc(NC(=O)CSc3nc4nccnc4c(=O)n3CCc3ccccc3)n2)c1` is reported as 12% (enzyme activity; inhibitor; 10 µM).
`CC(C)(C)c1nc(-c2cccc(NS(=O)(=O)c3c(F)cccc3F)c2F)c(-c2ccnc(N)n2)s1` has a remaining activity of 92% (enzyme activity; inhibitor; radiometric; 1 µM).
With `CNc1cc(Oc2cc(C(=O)Nc3cc(N4CCN(C)CC4)cc(C(F)(F)F)c3)ccc2C)ncn1` the inhibition was -44.8% (target engagement in cells; inhibitor; chemoproteomics; Huh-7; 1 µM).
The activity vs control of `Cc1ccc(C(=O)NCc2ccsc2)cc1C#Cc1cn(C(C)C)c2ncnc(N)c12` is reported as 95% (enzyme activity; inhibitor; 1 µM).
The activity vs control of `Cc1cc(NC(=O)c2cccc3cc(-c4cccc5[nH]nc(N)c45)ccc23)ccc1F` is reported as 99% (enzyme activity; inhibitor; 0.1 µM).
`COc1cc2ncnc(Nc3ccc(Oc4ccccc4)c(C)c3C)c2cc1OC` has an inhibition of 9% (enzyme activity; inhibitor; 1 µM).
`Cc1cnc(NC2CCOCC2)nc1-n1cnc(C(=O)NC(CN)c2cc(F)cc(Cl)c2)c1` (stereo not drawn) gave a remaining activity of 119% (enzyme activity; inhibitor; radiometric; 1 µM).
